# A selection: hits, their analogues and other compounds. The true share with any hit is near 2.3%.
# TRPC6 inhibitor: blocks the mouse TRPC6 cation channel | Q61143 | HEK293-TRPC6, membrane potential dye, ACh-evoked depolarization; stronger effect = lower value | B-score at 10 µM | 310,000 tested, 1.1% active | AID 2553;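 active = B-score under library mean minus 3 SD, initial fluorescence not abnormally high, positive integrated signal ratio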;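 note: B-score derived from integrated fluorescence ratio over the kinetic read; more negative B-score means stronger inhibition of depolarization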
# Target sequence (Q61143 whole entry, looked up): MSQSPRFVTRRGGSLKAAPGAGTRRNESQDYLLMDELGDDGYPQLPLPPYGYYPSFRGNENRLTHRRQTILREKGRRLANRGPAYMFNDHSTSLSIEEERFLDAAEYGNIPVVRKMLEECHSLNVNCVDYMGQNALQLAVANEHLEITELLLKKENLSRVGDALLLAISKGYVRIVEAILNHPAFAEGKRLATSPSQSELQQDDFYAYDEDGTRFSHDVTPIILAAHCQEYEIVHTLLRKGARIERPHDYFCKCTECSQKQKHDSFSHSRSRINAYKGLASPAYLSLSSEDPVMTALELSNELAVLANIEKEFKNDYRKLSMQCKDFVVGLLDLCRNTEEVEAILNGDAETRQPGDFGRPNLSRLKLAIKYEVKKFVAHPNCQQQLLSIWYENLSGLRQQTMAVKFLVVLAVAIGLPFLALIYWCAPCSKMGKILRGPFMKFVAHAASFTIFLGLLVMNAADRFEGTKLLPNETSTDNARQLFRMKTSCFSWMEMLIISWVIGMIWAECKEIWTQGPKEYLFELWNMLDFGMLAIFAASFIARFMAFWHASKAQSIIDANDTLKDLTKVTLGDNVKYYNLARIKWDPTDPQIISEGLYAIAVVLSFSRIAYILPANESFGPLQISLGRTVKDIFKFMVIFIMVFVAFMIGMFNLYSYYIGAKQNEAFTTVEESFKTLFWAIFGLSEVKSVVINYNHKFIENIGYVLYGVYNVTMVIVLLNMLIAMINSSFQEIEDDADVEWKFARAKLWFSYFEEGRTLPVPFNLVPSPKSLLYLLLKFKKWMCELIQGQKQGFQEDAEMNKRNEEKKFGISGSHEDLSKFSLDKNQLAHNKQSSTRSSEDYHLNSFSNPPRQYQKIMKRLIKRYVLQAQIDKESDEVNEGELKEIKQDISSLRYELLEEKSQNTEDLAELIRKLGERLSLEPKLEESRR
# TRPC4 PAM: allosterically enhances the mouse TRPC4 cation channel; AID 2227; B-score at 10 µM; HEK293 TRPC4beta/mu-opioid, DAMGO EC20, Fluo-4 Ca2+ flux; stronger effect = higher value; 310,000 tested, 0.42% active;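 active = B-score of calcium response area above 5 SD of library B-scores, with initial fluorescence ratio within 5 SD of library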;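 note: B-score of integrated fluorescence ratio over time as area under calcium response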
# TRPC6 activator: activates the mouse TRPC6 cation channel; HEK293-TRPC6 membrane potential dye fluorescence; stronger effect = higher value; 310,000 tested, 0.13% active; B-score at 10 µM; Q61143; AID 2550;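 active = B-score of the integrated fluorescence ratio above library mean plus 3 SD, and starting fluorescence ratio within library mean plus 5 SD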;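 note: higher score means more depolarization so channel activation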
# TRPC4 act: activators of mouse TRPC4 channel; Q9QUQ5; HEK293 TRPC4beta/mu-opioid, Fluo4 calcium fluorescence; stronger effect = higher value; B-score at 10 µM; 310,000 tested, 0.49% active;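 active = B-score above 5 SD of library B-scores, and initial fluorescence ratio not above library mean plus 5 SD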;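 note: positive B-score marks a calcium rise read as TRPC4 activation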
#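 Test system: HEK293 cells stably co-expressing mouse TRPC4beta and mu-opioid receptor | Schedule: Fluo4 dye loading 45 min at room temperature, 110 s recording | Measured by: Kinetic Fluo4 calcium fluorescence, 5 s baseline at 1 Hz | Evaluation: B score of integrated ratio | Controls: Buffer (low) and maximal DAMGO (high)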
# TRPC4 block: blocks the mouse TRPC4 cation channel. Q9QUQ5. HEK293 TRPC4beta/mu-opioid, DAMGO-evoked Fluo4 calcium flux; stronger effect = lower value. B-score at 10 µM. 300,000 tested, 0.39% active. AID 2247;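 active = B-score over 3 SD under the library average, no early fluorescence shift, positive overall ratio signal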
#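 Assay system – HEK293 line stably carrying TRPC4beta and mu-opioid receptor · Doses – single dose · Detection – Fluo4 calcium-dye fluorescence, kinetic read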
# TRPC4 spec 2: mouse TRPC4 off-target activity of TRPC6 inhibitors, second screen. inhibition, % at 10 µM. 920 tested, 42% active. shares compounds with TRPC6 inhibitor. HEK293 TRPC4/MOR, membrane potential dye fluorescence; channel activated by saturating DAMGO dose;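 active = compounds whose fluorescence signal differed from control wells by over 3 SD, either direction, in both duplicate plates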
# TRPC4 spec: tests whether TRPC6 inhibitors also affect mouse TRPC4 | activity change, negative = inhibition, % at 10 µM | shares compounds with TRPC6 inhibitor | AID 2777 | 920 tested, 61% active | HEK293 TRPC4/mu-opioid, membrane potential fluorescence;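 active = rise or fall in signal beyond 3 SD of buffer-only wells in both replicate plates, either sign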;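 note: integrated kinetic ratio of fluorescence range over baseline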
# HEK293 MPD ctr 2-1: second counter-screen for TRPC6 inhibitors: parental HEK293 cells | 920 tested, 31% active | parental HEK293 membrane potential dye fluorescence; maximal acetylcholine challenge after compound addition | signal change vs control, % at 10 µM | shares compounds with TRPC6 inhibitor;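 active = membrane potential signal moving either way by over 3 SD of the maximum-effect control, in both duplicate plates, meaning non-specific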
# HEK293 MPD ctr-1: parental HEK293 nonspecific activity of TRPC6 inhibitors; shares compounds with TRPC6 inhibitor; parental HEK293 membrane potential dye fluorescence; membrane potential signal change, % at 10 µM; 920 tested, 60% active; AID 2780;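 active = membrane potential signal shifting up or down by more than 3 SD of buffer-only wells, on both duplicate plates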
# HEK293 MPD ctr-2: parental HEK293 nonspecific activity of TRPC6 modulators. membrane potential dye fluorescence. shares compounds with TRPC6 inhibitor. membrane potential signal change, % at 10 µM. 2,400 tested, 51% active;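 active = membrane potential signal moves up or down beyond 5 SD from buffer-only wells, on both duplicate plates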
# HEK293 MPD ctr 2-2: parental HEK293 nonspecific activity of TRPC6 modulators, second screen. shares compounds with TRPC6 inhibitor. inhibition, % at 10 µM. membrane potential dye fluorescence; after compound, maximal acetylcholine stimulation. 2,400 tested, 14% active;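 active = membrane potential signal drops by more than 5 SD from the mean control signal, in both duplicate plates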;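 note: plate controls were acetylcholine ECmax control wells for no effect and buffer only wells for full effect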
# TRPC4 ctr mod: selectivity of TRPC6 modulators against mouse TRPC4; shares compounds with TRPC6 inhibitor; HEK293 TRPC4/mu-opioid, membrane potential fluorescence; percent change from control (negative = decrease, positive = increase), % at 10 µM; 2,400 tested, 69% active; AID 488927;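 active = membrane potential signal moved up or down beyond 5 SD of buffer control wells, in both duplicate plates, actives on both sides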;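 note: plate controls were assay buffer wells for no effect and DAMGO maximal-effect wells for full effect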
# TRPC4/MOR inh 2: second check of whether TRPC6 modulators also affect mouse TRPC4; inhibition, % at 10 µM; 2,400 tested, 55% active; HEK293 TRPC4/mu-opioid, membrane potential dye fluorescence; stimulated with maximal-effect DAMGO; shares compounds with TRPC6 inhibitor; AID 488928;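 active = drop in membrane potential signal beyond 5 SD of the control wells in both duplicate plates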;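 note: TRPC4 counter screen for TRPC6 hits run under conditions tuned for TRPC6 not TRPC4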
# TRPC6 block conf: confirmation of mouse TRPC6 inhibitors | HEK293-TRPC6, membrane potential dye, ACh-evoked depolarization | shares compounds with TRPC6 inhibitor | inhibition, % at 10 µM | 3,300 tested, 43% active;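 active = fluorescence ratio falls more than 5 SD below the full-stimulation control mean, in both duplicate runs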;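 note: integrated fluorescence ratio of peak minus minimum over baseline after agonist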
# TRPC6 act conf: confirmation of mouse TRPC6 activators | shares compounds with TRPC6 inhibitor | activation, % at 10 µM | 2,800 tested, 11% active | HEK293-TRPC6 membrane potential dye fluorescence, FDSS;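 active = ratio signal rise beyond 5 SD above unstimulated control wells' mean, seen in both duplicate runs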;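 note: plate controls were buffer EC0 wells for no effect and acetylcholine ECmax response for full effect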
# The depositor's hits bear a star; i = inactive; · = no result given.
SMILES,TRPC6 inhibitor,TRPC4 PAM,TRPC6 activator,TRPC4 act,TRPC4 block,HEK293 MPD ctr-2,HEK293 MPD ctr 2-2,TRPC4 ctr mod,TRPC4/MOR inh 2,TRPC6 block conf,others
CCOC(=O)CC1COCCN1C(=O)c1ccc2oc(Cc3ccccc3)nc2c1 (stereo not drawn),i,i,i,i,i,·,·,·,·,·,
COc1ccc(C(=O)c2coc3ccc(O)c(CN(C)C)c23)cc1,-5.26*,i,i,i,i,i,i,9.0%*,55.5%*,i,TRPC6 act conf=i
CC1CN(C(=O)CSc2nnc(-c3ccc(Cl)cc3)n2C)CC(C)O1 (stereo not drawn),-5.15*,i,i,i,i,i,i,i,i,i,TRPC6 act conf=i
CCOC(=O)N1CCC(c2cc(=O)n3[nH]c(-c4ccccc4)cc3n2)CC1,i,i,i,i,i,·,·,·,·,·,
COC(=O)c1ccc(Cl)cc1N(Cc1c(F)cccc1Cl)S(C)(=O)=O,-5.27*,i,i,65*,i,303.0%*,113.0%*,44.0%*,38.5%*,i,
CC(=O)NCC1CCCN(Cc2cn(-c3ccccc3)nc2-c2ccc3c(c2)OCO3)C1 (stereo not drawn),i,i,i,i,i,·,·,·,·,·,
COC(=O)C(NC(=O)c1ccc(C)cc1)(Nc1cccc(C)n1)C(F)(F)F (stereo not drawn),-7.25*,i,i,i,i,·,·,·,·,63.4%*,TRPC4 spec 2=i;TRPC4 spec=i;HEK293 MPD ctr 2-1=i;HEK293 MPD ctr-1=i
CCOc1ccc(CNCCNC(=O)c2nonc2N)cc1,i,i,i,i,i,·,·,·,·,·,
Cc1cc(N2CCN(C)CC2)nc2ccc(NC(=O)c3ccc(Br)o3)cc12,-6.27*,i,i,i,i,-100.0%*,i,i,80.0%*,67.0%*,TRPC6 act conf=i
O=C(NCc1ccccc1Cl)c1ccc(CSc2nc3ccncc3[nH]2)cc1,i,i,i,i,i,·,·,·,·,·,
CCOC(=O)N1CCC(c2cc(=O)n3[nH]c(C)c(-c4ccc(F)cc4)c3n2)CC1,i,i,15.6*,i,i,i,i,i,i,·,TRPC6 act conf=195.5%*
CC1(C)CC(=O)C(C=NCCN2CCN(C3CC(=O)N(c4ccc(F)cc4)C3=O)CC2)=C(O)C1 (stereo not drawn),i,i,i,i,i,·,·,·,·,·,
COc1ccc(-c2c[n+](CC(=O)OC3CC(C)CCC3C(C)C)c3n2CCC3)cc1 (stereo not drawn),-6.12*,i,i,i,i,162.5%*,i,28.5%*,i,55.0%*,
Cc1cccc(N(Cc2ccccc2)C(=O)Cc2ccc(S(=O)(=O)N3CCOCC3)s2)c1,i,i,i,i,i,·,·,·,·,·,
Cc1ccc(C#CC(C)(O)C(C)(C)C)cn1 (stereo not drawn),i,i,i,i,i,·,·,·,·,·,

# Source: PubChem (Johns Hopkins Ion Channel Center)
